# Hits are enriched below; roughly 5.4% of the tested compounds scored in any of these assays.
# tolC growth inh: blocks growth of E. coli BW25113 tolC mutant. OD615. growth inhibition, % at 10 µM (by protocol). 65,000 tested, 2.2% active;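 active = growth inhibition at or above a cutoff equal to the mean over every tested compound plus 3 SD, cut at about 60% in these data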;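 also: growth measured after 20 h incubation at 37 °C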
#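 System: E. coli ΔtolC::kan strain BW25113; Buffer or medium: LB broth supplemented with 50 µg/mL kanamycin; Compound: 10 µM final, single dose; Incubation: bacterial growth with compound for 20 h at 37 °C; Signal: A615 absorbance measurement; Evaluation: growth inhibition in percent.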
# HePTP inh: inhibitors of human HePTP phosphatase | 110,000 tested, 0.64% active | recombinant HePTP phosphatase activity, OD absorbance | P35236 | AID 521 | inhibition, % at 20 µM; in the data active = inhibition above about 50%;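 also: plate controls were vehicle for no effect and reference inhibitor for full effect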
# Target sequence (P35236 whole entry, looked up): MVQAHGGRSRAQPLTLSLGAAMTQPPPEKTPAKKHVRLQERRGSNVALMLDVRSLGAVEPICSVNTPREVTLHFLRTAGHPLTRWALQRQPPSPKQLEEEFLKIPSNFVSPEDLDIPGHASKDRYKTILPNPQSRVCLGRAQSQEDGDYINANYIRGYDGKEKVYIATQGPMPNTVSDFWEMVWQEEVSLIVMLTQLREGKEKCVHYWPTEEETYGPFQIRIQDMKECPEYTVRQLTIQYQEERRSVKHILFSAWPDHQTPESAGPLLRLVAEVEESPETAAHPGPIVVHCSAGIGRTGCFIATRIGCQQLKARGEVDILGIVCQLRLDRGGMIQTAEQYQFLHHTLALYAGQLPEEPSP
# PostGolgi ctrl: growth of the yeast control strain, post-Golgi counter-screen | inhibition, % at 10 µM | 98,000 tested, 5% active | efflux-deficient yeast background strain, growth absorbance A615, 16 h
# PostGolgi yeast: growth inhibition of a yeast mutant, post-Golgi transport screen | post-Golgi transport phenotypic cell assay | inhibition, % at 10 µM | 98,000 tested, 0.9% active | AID 739;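 also: yeast cells grown in 1536-well plates; yeast grown about 18 h at 30C before absorbance read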
# Ecoli WT expand: growth inhibitors of E. coli BW25113 wild type; OD600 absorbance; growth inhibition, % at 100 µM; 98,000 tested, 0.15% active;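 active = growth inhibition above about 50% at one test dose, limit read from the data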;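 also: growth measured after 20 h incubation at 37 °C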
# PLAP activator: activates human placental alkaline phosphatase. P05187. purified PLAP enzyme, luminescent substrate read-out; active compounds read high. activation fold at 20 µM. 96,000 tested, 1.2% active. AID 696; in the data active = activation fold above about 2
# * marks the source's active call; other numbers are inactive results; . = no result shown. Rule as the data show it, unless noted: active = inhibition above about 30%; inactive = the rest.
SMILES,tolC growth inh,HePTP inh,PostGolgi ctrl,PostGolgi yeast,Ecoli WT expand,PLAP activator
O=C(COc1ccc(Cl)cc1Cl)NCCCCc1ccccc1,.,.,42.5*,-4.5,-3.0,1.5
Cc1ccc2c(C)nc(Nc3nc(-c4ccccc4)cc(=O)[nH]3)nc2c1,.,-4.3,.,.,.,.
CCOC(=O)N1CCN(C(=O)Cc2ccc(-n3c(=O)[nH]c4ccccc4c3=O)cc2)CC1,-6.2,-2.2,-0.7,0.2,4.0,1.1
O=C(N/N=C/c1ccc(Cl)c([N+](=O)[O-])c1)c1ccccn1,.,7.5,.,.,.,.
CC1(O)N(Cc2ccccc2)C(=O)OC12CCCCC2 (stereo unspecified),-2.1,2.7,45.8*,-5.3,2.0,1
CC1CC(C)CN(C(=O)CSc2nnc(-c3ccc(F)cc3)o2)C1 (stereo unspecified),1.3,-7.9,9.2,-1.5,5.0,0.8
CCn1c(SCC(=O)Nc2nc(-c3ccccc3)cs2)nnc1-c1ccccc1,32.9,-21.2,57.7*,8.9,-19.0,2*
COc1ccc(NC2c3ccccc3C(=O)N2c2ccccn2)cc1Cl (stereo unspecified),.,.,47.1*,7.0,-2.0,0.9
CCOC(=O)c1cc2occc2n1CC(=O)N1CCOCC1,-12.1,1.6,1.2,-1.3,8.0,0.9
O=C(NCc1ccccn1)c1cc(S(=O)(=O)N2CCN(c3ccccc3)CC2)ccc1Cl,6.2,10.4,3.5,17.2,-12.0,1.4
c1ccc(-c2nnc3sc(-c4csc5c4CCCC5)nn23)cc1,21.8,-2.5,74.8*,12.8,2.0,1.5
O=C(C[n+]1cccc(NC(=O)c2ccccc2)c1)c1ccccc1,.,.,2.9,4.5,10.0,0.9
COCCCNC(=O)c1ccccc1Oc1ccccc1,-15.1,3.2,0.5,13.8,-1.0,1.1
O=C(C[n+]1cccc(NC(=O)c2ccccc2)c1)c1ccc(NC(=O)c2ccccc2)cc1,.,.,4.8,-16.6,62.0*,1.1
Cc1csc(NC(=O)CSc2ncnc3c2cnn3-c2ccccc2Cl)n1,61.0*,7.6,31.7*,1.0,2.0,1.4
COC(=O)C1=C(C)NC2=C(C(=O)c3ccccc32)C1c1ccc(F)cc1 (stereo unspecified),.,-0.1,.,.,.,.
O=C1NC(=S)N(c2ccc(Cl)cc2)C(=O)/C1=C/C=C/c1ccccc1,.,61.9*,.,.,.,.
Cc1ccccc1C(=O)N1CCN(c2ccc(NC(=O)CSc3ccc(Cl)cc3)cc2)CC1,.,.,52.7*,78.5*,-19.0,1.3
CC(=O)c1cccc(NC(=O)C2CCN(S(=O)(=O)c3ccccc3)CC2)c1,.,.,33.5*,-4.3,3.0,0.8
Cc1ccc(-c2ccc(=O)n(CC(=O)N3CCN(c4cc(Cl)ccc4C)CC3)n2)cc1,.,.,46.8*,17.1,-3.0,1.1
CCC(=O)N1CCN(c2ccc(NC(=O)c3cc4ccccc4o3)cc2Cl)CC1,30.9,8.6,37.9*,5.9,-10.0,1.4
CCCCNS(=O)(=O)c1ccc2nc(SCC(=O)c3ccc(C#N)cc3)[nH]c2c1,-3.0,15.0,12.7,24.3,-2.0,2*
Cc1ccc(C2=Nc3ccccc3NC(C)(c3ccc(C)o3)C2)o1 (stereo unspecified),25.8,-10.0,55.3*,-10.9,9.0,1.3
Cc1onc(-c2ccccc2)c1C(=O)N1CCN(c2c(Cl)cccc2[N+](=O)[O-])CC1,.,-5.5,.,.,.,.
Cc1nc(Nc2ccccc2)[nH]c(=O)c1CCC(C)C,25.0,1.5,17.6,-3.0,-5.0,0.9
SMILES,tolC growth inh,HePTP inh,PostGolgi ctrl,PostGolgi yeast,Ecoli WT expand,PLAP activator
COC(=O)c1ccccc1NC(=O)CCS(=O)(=O)c1ccc(Br)s1,.,.,24.1,-25.5,-10.0,0.7
O=C(CSc1nc(Nc2ccccc2)nc(N2CCOCC2)n1)Nc1ccc([N+](=O)[O-])cc1,.,.,17.2,44.5*,5.0,1.5
Cc1ccc(OC(=O)c2ccc(N3CCOCC3)c([N+](=O)[O-])c2)cc1,.,.,38.1*,-22.4,-6.0,1
CNC(=O)c1sc(-c2ccc(Cl)cc2)nc1C,.,.,20.0,6.8,5.0,0.9
CCOCCCNC(=S)NNC(=O)CCn1nc(C)c(Br)c1C,.,.,13.6,0.5,2.0,2.9*
CCOC(=O)c1ccc(NC(=O)CN(c2ccc(C)cc2)S(=O)(=O)c2ccc(SC)cc2)cc1,.,-3.9,.,.,.,.
CCCCCCc1ccc(-c2ncc(N)cn2)cc1,100.0*,11.1,32.0*,-1.5,15.0,1.3
COc1ccccc1NC(=S)NNC(=O)c1cc(C)n(C)n1,.,.,6.3,0.6,6.0,2.8*
COc1ccc(N2C(=O)/C(=C3/C(=O)N(C)c4ccccc43)SC2=S)cc1,.,7.2,.,.,.,.
CCc1nc2ccccc2c(=O)n1CCCCn1c(CC)nc2ccccc2c1=O,-6.2,3.8,.,.,.,.
CCC(C(=O)Nc1cc(Cl)cc(Cl)c1)c1ccccc1 (stereo unspecified),.,-4.6,.,.,.,.
Cc1ccc(C)c(N2CCN(C(=O)c3ccc(NS(=O)(=O)c4c(C)noc4C)cc3)CC2)c1,80.2*,-10.6,14.1,4.4,-18.0,1.3
COc1cccc(-c2cc3nc(-c4ccccc4)cc(N4CCC5(CC4)OCCO5)n3n2)c1,-4.3,3.2,5.7,0.5,-16.0,1.3
Cc1nn(-c2ccc(F)cc2)c(Cl)c1/C=C(\CC(=O)O)c1nc2ccccc2s1,.,.,-2.4,-0.5,-3.0,1.3
Fc1ccc(CNc2ccc(CNc3ncn[nH]3)cc2)cc1,14.6,0.9,5.8,5.4,9.0,1.7
COCCN(CCOC)S(=O)(=O)c1ccc(C(=O)Nc2nnc(C3CC3)o2)cc1,-8.9,4.9,6.8,7.6,-1.0,1.4
Cc1ccc(S(=O)(=O)CC(=O)Nc2nc(-c3ccccc3)cs2)cc1,.,.,62.5*,-12.7,-9.0,1.1
CC(NC(=O)Cc1ccccc1)c1nc2ccccc2[nH]1 (stereo unspecified),-6.8,9.1,32.6*,-3.0,-10.0,1.2
O=C(CN(C1CC1)S(=O)(=O)c1ccc(S(=O)(=O)NC2CCCCC2)cc1)Nc1ccccc1,82.9*,2.5,7.5,1.0,-12.0,0.9
Cn1nnc2cc(C(=O)NC3CCCCC3)ccc21,-14.3,9.5,2.5,-2.6,4.0,0.8
O=C(NC1CCCCCC1)c1cccc(N2CCCC2=O)c1,-14.9,1.8,13.3,-0.6,4.0,1.2
O=C(COc1cccc(Oc2ccccc2)c1)Nc1ccc(SC(F)F)cc1,.,.,10.5,13.4,-6.0,0.5
CCOC(=O)c1c(C)n(C)c2ccc(OC(=O)C#Cc3ccccc3)cc12,.,1.8,.,.,.,.
CN(C(=O)CSc1nnc(Nc2ccccc2)s1)c1c(N)n(Cc2ccccc2)c(=O)[nH]c1=O,.,.,5.9,-4.6,-10.0,2.1*
O=C(Nc1ncn[nH]1)c1ccc(Cl)c(S(=O)(=O)N2CCCCCC2)c1,.,.,3.3,-5.4,-20.0,2.1*
SMILES,tolC growth inh,HePTP inh,PostGolgi ctrl,PostGolgi yeast,Ecoli WT expand,PLAP activator
CCN1CCN(c2nc3ccccc3nc2C(C#N)S(=O)(=O)c2ccc(C)c(C)c2)CC1 (stereo unspecified),.,.,6.0,3.3,6.0,2*
Oc1ccc(Br)cc1C=Nc1ccc(Cl)c2cccnc12,.,-3.2,.,.,.,.
CCCOc1cccc(C(=O)Nc2ccccc2C(F)(F)F)c1,.,0.8,.,.,.,.
c1ccc(-c2nc(NCC3CCCO3)c3oc4ccccc4c3n2)cc1 (stereo unspecified),.,.,53.2*,1.8,-24.0,0.9
CCOC(=O)c1c(NC(=O)CSc2nnc(CNc3ccc(F)cc3)o2)sc(C)c1C,12.8,-5.1,38.3*,-7.5,-14.0,1.6
CCOc1ccc2nc(NC(=O)CN3CCC(n4nnc5cc(F)ccc54)CC3)sc2c1,79.1*,-4.5,33.5*,10.3,-13.0,1.8

# Assay outcomes deposited in PubChem BioAssay by several laboratories.
